This is an account of results in ChEMBL document CHEMBL1138208, “Discovery of N-[(1S,2S)-3-(4-Chlorophenyl)-2- (3-cyanophenyl)-1-methylpropyl]-2-methyl-2- {[5-(trifluoromethyl)pyridin-2-yl]oxy}propanamide (MK-0364), a novel, acyclic cannabinoid-1 receptor inverse agonist for the treatment of obesity” (J Med Chem, 2006).

Broadly, the IC50 is the concentration that gives 50% inhibition. Broadly, the bioavailability is dose-corrected exposure relative to a reference, in per cent. What is called half-life is how long it takes for the measured level to halve.

The target of one data set is Cannabinoid receptor 1 (Homo sapiens, UniProt P21554). Briefly: biochemical. The class given is cell-based, CHO.
Chain of Cannabinoid receptor 1 (P21554 whole entry): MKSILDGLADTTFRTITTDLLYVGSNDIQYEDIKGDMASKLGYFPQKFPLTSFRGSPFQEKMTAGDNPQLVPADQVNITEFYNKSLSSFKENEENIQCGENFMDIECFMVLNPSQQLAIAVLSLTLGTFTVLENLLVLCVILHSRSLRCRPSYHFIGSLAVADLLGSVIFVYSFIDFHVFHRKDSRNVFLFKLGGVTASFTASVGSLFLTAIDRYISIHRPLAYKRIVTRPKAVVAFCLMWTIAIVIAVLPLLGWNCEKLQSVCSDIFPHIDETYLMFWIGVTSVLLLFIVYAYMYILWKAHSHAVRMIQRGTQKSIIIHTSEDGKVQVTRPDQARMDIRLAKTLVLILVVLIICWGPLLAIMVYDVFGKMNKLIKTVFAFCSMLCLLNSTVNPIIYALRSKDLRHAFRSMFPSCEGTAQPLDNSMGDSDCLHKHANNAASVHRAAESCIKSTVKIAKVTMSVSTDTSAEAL
The target in another data set is Cannabinoid receptor 2 (Homo sapiens, UniProt P34972). Briefly: Inhibition of [3H]CP-55940 binding to human recombinant CB2 receptor in CHO cells. Type of data set: cell-based.
Chain of Cannabinoid receptor 2 (P34972 whole entry): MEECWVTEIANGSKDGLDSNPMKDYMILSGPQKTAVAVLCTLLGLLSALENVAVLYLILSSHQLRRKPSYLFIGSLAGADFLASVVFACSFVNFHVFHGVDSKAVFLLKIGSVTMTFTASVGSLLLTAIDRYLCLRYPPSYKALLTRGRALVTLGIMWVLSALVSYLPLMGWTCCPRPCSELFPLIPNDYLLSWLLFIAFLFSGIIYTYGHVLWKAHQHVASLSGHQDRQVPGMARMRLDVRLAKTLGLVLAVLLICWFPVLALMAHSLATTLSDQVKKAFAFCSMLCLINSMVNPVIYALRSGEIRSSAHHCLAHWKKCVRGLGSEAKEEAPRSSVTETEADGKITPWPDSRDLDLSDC
Another data set is filed under the species Homo sapiens. Briefly: Protein binding in human liver microsome. The class given is ADME. The settings on record: microsomes. Summed up: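 The tritiated compound was incubated with liver microsomes. Irreversible (covalent) binding of radioactivity to microsomal protein was measured after 1 h of incubation and expressed as pmol equiv/mg protein.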
A general note: Liver microsomes are a subcellular fraction often used to study metabolism.

Data set [1] deals with Rattus norvegicus. Briefly: Reduction in Sprague-Dawley rat body weight at 0.3 mg/kg, po after 14 days relative to control. Type of data set: functional. Further details: scale not given: the % may be the effect or the level left. Summed up:
(§1)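 Diet-induced obese (DIO) rats were dosed orally once daily (qd) for 14 days at 0.3, 1 or 3 mg/kg. Body weight change is expressed as percent reduction relative to vehicle-treated animals.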

The subject of data set [2] is Rattus norvegicus. Briefly: Inhibition of CP-55940-induced decrease in body temperature in Sprague-Dawley rat at 3 mg/kg, iv. The class given is functional, organism-based. Further details: dose 3 mg/kg.
The test system of data set [3] is Rattus norvegicus. Briefly: Reduction in Sprague-Dawley rat body weight at 3 mg/kg, po after 14 days relative to control. Also on record: scale not given: the % may be the effect or the level left. Type of data set: functional. Summed up: as §1
Data set [4] in a line: Bioavailability in Sprague-Dawley rat at 1 mg/kg, iv and 2 mg/kg, po. Type of data set: ADME, organism-based. The settings on record: in vivo.
A short description of data set [5]: Half life in rhesus monkey at 0.2 mg/kg, iv and 0.4 mg/kg, po. The class given is ADME, organism-based, Macaca mulatta. The conditions noted are these: in vivo.
Data set [6] can be described thus: Half life in dog at 0.2 mg/kg, iv and 0.4 mg/kg, po. Type of data set: ADME, organism-based, Canis lupus familiaris. The conditions noted are these: in vivo.
Data set [7] in a line: Drug level in Sprague-Dawley rat plasma at 1 mg/kg, iv after 1 hr. Type of data set: ADME, organism-based. Further details: dose 1 mg/kg, route intravenous. The settings on record: read-out: Drug uptake.
Data set [8] in a line: Bioavailability in dog at 0.2 mg/kg, iv and 0.4 mg/kg, po. The settings on record: in vivo. The class given is ADME, organism-based, Canis lupus familiaris.
Data set [9] can be described thus: Drug level in Sprague-Dawley rat brain at 1 mg/kg, iv after 1 hr. Type of data set: ADME, organism-based. Further details: dose 1 mg/kg, route intravenous. The conditions noted are these: read-out: Drug uptake.
Data set [10] is described as follows: Bioavailability in rhesus monkey at 0.2 mg/kg, iv and 0.4 mg/kg, po. The class given is ADME, organism-based, Macaca mulatta. The conditions noted are these: in vivo.
For data set [11], the system named is Rattus norvegicus. Briefly: Reduction in Sprague-Dawley rat body weight at 1 mg/kg, po after 14 days relative to control. Type of data set: functional. Also on record: scale not given: the % may be the effect or the level left. Summed up: as §1
Data set [12] has as its system Rattus norvegicus. Briefly: Reduction in food uptake in DIO Sprague-Dawley rat at 3 mg/kg, po. The class given is functional. Also on record: scale not given: the % may be the effect or the level left. Summed up: (§2)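 Diet-induced obese rats were dosed orally. Overnight food intake was measured and reported as % change (mean ± error).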
Data set [13] deals with Rattus norvegicus. Briefly: Reduction in food uptake in DIO Sprague-Dawley rat at 10 mg/kg, po. Type of data set: functional. Further details: scale not given: the % may be the effect or the level left. Summed up: as §2

Activity calls are given as the source filed them. The rule behind the calls is not given here.

For the compound `C[C@H](NC(=O)C(C)(C)Oc1ccc(Cl)cc1)[C@@H](Cc1ccc(Cl)cc1)c1ccc(F)cc1`, the IC50 against Cannabinoid receptor 1 is 90 nM.
With `C[C@H](NC(=O)C(C)(C)Oc1ccc(Cl)cc1)[C@@H](Cc1ccccc1)c1ccccc1`, at Cannabinoid receptor 1, the IC50 is 33 nM.
Regarding `C[C@H](NC(=O)C(C)(C)Oc1ccncc1)[C@H](Cc1ccc(Cl)cc1)c1ccccc1`, the IC50 at Cannabinoid receptor 1 came to 17 nM; on Cannabinoid receptor 2 it was 1200 nM.
`C[C@H](NC(=O)C(C)(C)Oc1ccc(C(F)(F)F)cn1)[C@@H](Cc1ccc(Cl)cc1)c1ccccc1` gave an Activity in the data set filed under Homo sapiens of 88 pmol/mg.
With `C[C@H](NC(=O)C(C)(C)Oc1ccc(Cl)cn1)[C@@H](Cc1ccc(Cl)cc1)c1ccccc1`, the Activity in the data set filed under Homo sapiens was 300 pmol/mg.
In the case of `C[C@H](NC(=O)C(C)(C)Oc1ccc(Cl)cc1)[C@@H](Cc1ccc(F)cc1)c1ccccc1`, the IC50 against Cannabinoid receptor 1 turned out to be 14 nM.
`C[C@H](NC(=O)C(C)(C)Oc1ccccc1)[C@@H](Cc1ccc(Cl)cc1)c1ccccc1` returned an Activity in the data set filed under Homo sapiens of 3900 pmol/mg.
In the data set filed under Homo sapiens, `C[C@H](NC(=O)C(C)(C)Oc1ccccn1)[C@@H](Cc1ccc(Cl)cc1)c1ccccc1` had an Activity of 910 pmol/mg.
Turning to `C[C@H](NC(=O)C(C)(C)Oc1ccc(C(F)(F)F)cn1)[C@@H](Cc1ccc(Cl)cc1)c1cccc(C#N)c1` [TARANABANT], the Activity is given as 4% with Rattus norvegicus [1], 7% in the data set with Rattus norvegicus [3], 27 pmol/mg in the data set filed under Homo sapiens and 5% in the data set with Rattus norvegicus [11]. Also, in the data set on Rattus norvegicus [2], the outcome was Active. Moreover, the results for the bioavailability in [4], in data set [8] and in data set [10] were 74%, 31% and 31%, respectively. Besides, the figures for the half-life in [5] and in data set [6] were 3.6 h and 14 h, respectively. The concentration at 1 h in data set [7] is 180 nM; in data set [9] it was 110 nM.
Regarding `C[C@H](NC(=O)C(C)(C)Oc1cc(F)cc(F)c1)[C@@H](Cc1ccc(Cl)cc1)c1ccccc1`, the Activity in the data set on Rattus norvegicus [12] amounted to 55%; in the data set on Rattus norvegicus [13] it was 81%; in the data set filed under Homo sapiens it was 1700 pmol/mg. Further, the bioavailability in [4] worked out at 19%. Further, the concentration at 1 h was 350 nM in data set [7] and 270 nM in data set [9].
The compound `C[C@H](NC(=O)C(C)(C)Oc1ccc(Cl)cc1)[C@@H](Cc1ccccc1Cl)c1ccccc1` gave an IC50 against Cannabinoid receptor 1 of 140 nM.
Same read-out and setting: as for `C[C@H](NC(=O)C(C)(C)Oc1ccc(Cl)cc1)[C@@H](Cc1ccc(C(F)(F)F)cc1)c1ccccc1`, the figure is 3.4 nM.
On to `C[C@H](NC(=O)C(C)(C)Oc1ccc(Cl)cc1)[C@@H](Cc1ccc(Cl)cc1)c1cccc(F)c1`, for which the IC50 amounted to 2.8 nM at Cannabinoid receptor 1 and 530 nM on Cannabinoid receptor 2.
For `C[C@@H](NC(=O)C(C)(C)Oc1ccc(Cl)cc1)[C@H](Cc1ccc(Cl)cc1)c1ccccc1` the same measures were 170 nM and 1700 nM.
Compound `C[C@H](NC(=O)C(C)(C)Oc1ccccc1Cl)[C@@H](Cc1ccc(Cl)cc1)c1ccccc1` displayed an IC50 against Cannabinoid receptor 1 of 18 nM.
Turning to `C[C@H](NC(=O)C(C)(C)Oc1ccc(Cl)cc1)[C@@H](Cc1ccc(Cl)cc1)c1ccccc1F`, the values for the IC50 on Cannabinoid receptor 1 and on Cannabinoid receptor 2 were 12 nM and 410 nM, respectively.
Take `C[C@H](NC(=O)C(C)(C)Oc1cccnc1)[C@@H](Cc1ccc(Cl)cc1)c1ccccc1`: the IC50 on Cannabinoid receptor 1 came out at 19 nM.
As for `C[C@@H](NC(=O)C(C)(C)Oc1ccc(Cl)cc1)[C@H](Cc1ccc(Cl)cc1)c1ccc(Cl)cc1`, the IC50 came to 13 nM at Cannabinoid receptor 1 and 600 nM at Cannabinoid receptor 2.
